According to ChEMBL document CHEMBL3525994, “Lysosomal sequestration (trapping) of lipophilic amine (cationic amphiphilic) drugs in immortalized human hepatocytes (Fa2N-4 cells)” (Drug Metab Dispos, 2013):

Legend:
[1] = Drug uptake in lysosomes of human Fa2N-4 cells assessed as inhibition of LysoTracker Red fluorescence after 30 mins; type: ADME, cell-based, Lysosome; settings: Fa2N-4, 0.5 h
[2] = Drug uptake in lysosomes of human Fa2N-4 cells assessed as cellular partitioning measured per 10^6 cells at 1 uM after 5 mins by LC-MS analysis; type: ADME, cell-based, Lysosome; settings: fa2n-4, 5 min
Method in brief: (§1)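 Fa2N-4 cells, plated at 50,000/well on collagen in MFE with 10% newborn calf serum, switched to serum-free medium after attachment and used 36–48 h after plating. Substrate 1 μM in serum-free MFE, 37±1°C. Cells and substrate solution preincubated apart 5 min, then combined (± ammonium chloride 50 mM, nigericin 10 μM plus monensin 20 μM, or co-drug). Stopped with ice-cold PBS, washed, lysed in acetonitrile with internal standard, quantified by LC-MS/MS.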

[3] = Drug uptake in lysosomes of human Fa2N-4 cells assessed as cellular partitioning measured per 10^6 cells at 1 uM after 5 mins by LC-MS analysis in presence of ammonium chloride; type: ADME, cell-based, Lysosome; settings: fa2n-4, 5 min; method in brief: as §1
[4] = Drug uptake in lysosomes of human Fa2N-4 cells assessed as inhibition of LysoTracker Red fluorescence at 500 uM after 30 mins relative to control; type: cell-based, Lysosome; settings: Fa2N-4 cells (lysosomes), probe LysoTracker Red
Method in brief: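 Fa2N-4 cells at 50,000/well on collagen, rinsed with PBS. Drug (methanol stock diluted in supplemented modified Chee's medium; final 1–500 μM) with LysoTracker Red 50 nM final, 30 min, 37°C, triplicate. Cells PBS-rinsed and solubilised in acetonitrile. Fluorescence read at ex 530/em 590 nm. Medium kept for LDH release.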

[5] = Drug uptake in lysosomes of human Fa2N-4 cells assessed as cellular partitioning at 1 uM after 5 mins by LC-MS analysis in presence of diclofenac; type: ADME, cell-based, Lysosome; settings: fa2n-4, 5 min; method in brief: as §1
[6] = Drug uptake in lysosomes of human Fa2N-4 cells assessed as cellular partitioning at 1 uM preincubated with chloroquine for 5 mins followed by media washout and compound treatment measured after 5 mins by LC-MS analysis; type: ADME, cell-based, Lysosome; settings: fa2n-4, 5 min
Method in brief: (§2)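 Inhibitor is ammonium chloride 50 mM or chloroquine 200 μM. Three orders of addition: added together with substrate; added 5 min before substrate and left in; or added 5 min before substrate, then cells washed before substrate. Stopped with ice-cold PBS, acetonitrile lysis with internal standard, LC-MS/MS.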

[7] = Drug uptake in lysosomes of human Fa2N-4 cells assessed as cellular partitioning at 1 uM after 5 mins by LC-MS analysis in presence of imipramine; type: ADME, cell-based, Lysosome; settings: fa2n-4, 5 min; method in brief: as §1
[8] = Drug uptake in lysosomes of human Fa2N-4 cells assessed as cellular partitioning at 1 uM measured at 10 mins by LC-MS analysis in presence of ammonium chloride; type: ADME, cell-based, Lysosome; settings: fa2n-4, 10 min; method in brief: as §1
[9] = Drug uptake in lysosomes of human Fa2N-4 cells assessed as cellular partitioning at 1 uM after 5 mins by LC-MS analysis in presence of astemizole; type: ADME, cell-based, Lysosome; settings: fa2n-4, 5 min; method in brief: as §1
[10] = Drug uptake in lysosomes of human Fa2N-4 cells assessed as cellular partitioning at 1 uM preincubated with ammonium chloride for 5 mins followed by media washout and compound treatment measured after 5 mins by LC-MS analysis; type: ADME, cell-based, Lysosome; settings: fa2n-4, 5 min; method in brief: as §2
[11] = Drug uptake in lysosomes of human Fa2N-4 cells assessed as cellular partitioning at 1 uM co-incubated with ammonium chloride for 5 mins by LC-MS analysis; type: ADME, cell-based, Lysosome; settings: fa2n-4, 5 min; method in brief: as §1
[12] = Drug uptake in lysosomes of human Fa2N-4 cells assessed as cellular partitioning at 1 uM after 5 mins by LC-MS analysis in presence of ammonium chloride, nigericin and monensin; type: ADME, cell-based, Lysosome; settings: fa2n-4, 5 min; method in brief: as §1
[13] = Drug uptake in lysosomes of human Fa2N-4 cells assessed as cellular partitioning at 1 uM after 5 mins by LC-MS analysis in presence of ammonium chloride; type: ADME, cell-based, Lysosome; settings: fa2n-4, 5 min; method in brief: as §1
[14] = Drug uptake in lysosomes of human Fa2N-4 cells assessed as cellular partitioning at 1 uM after 5 mins by LC-MS analysis in presence of atorvastatin; type: ADME, cell-based, Lysosome; settings: fa2n-4, 5 min; method in brief: as §1
[15] = Drug uptake in lysosomes of human Fa2N-4 cells assessed as cellular partitioning at 1 uM after 5 mins by LC-MS analysis in presence of nigericin and monensin; type: ADME, cell-based, Lysosome; settings: fa2n-4, 5 min; method in brief: as §1
[16] = Drug uptake in lysosomes of human Fa2N-4 cells assessed as cellular partitioning at 1 uM co-incubated with chloroquine for 5 mins by LC-MS analysis; type: ADME, cell-based, Lysosome; settings: fa2n-4, 5 min; method in brief: as §2
[17] = Drug uptake in lysosomes of human Fa2N-4 cells assessed as cellular partitioning at 1 uM after 5 mins by LC-MS analysis in presence of dextromethorphan; type: ADME, cell-based, Lysosome; settings: fa2n-4, 5 min; method in brief: as §1
[18] = Drug uptake in lysosomes of human Fa2N-4 cells assessed as cellular partitioning at 1 uM up to 10 mins by LC-MS analysis; type: ADME, cell-based, Lysosome; settings: fa2n-4, 10 min; method in brief: as §1
[19] = Drug uptake in lysosomes of human Fa2N-4 cells assessed as cellular partitioning at 1 uM after 5 mins by LC-MS analysis in presence of rifampin; type: ADME, cell-based, Lysosome; settings: fa2n-4, 5 min; method in brief: as §1
[20] = Drug uptake in lysosomes of human Fa2N-4 cells assessed as cellular partitioning at 1 uM preincubated with ammonium chloride followed by compound treatment measured after 5 mins by LC-MS analysis; type: ADME, cell-based, Lysosome; settings: fa2n-4, 5 min; method in brief: as §2
[21] = Drug uptake in lysosomes of human Fa2N-4 cells assessed as cellular partitioning at 1 uM after 5 mins by LC-MS analysis in presence of chloroquine; type: ADME, cell-based, Lysosome; settings: fa2n-4, 5 min; method in brief: as §2
[22] = Drug uptake in lysosomes of human Fa2N-4 cells assessed as cellular partitioning at 1 uM preincubated with chloroquine followed by compound treatment measured after 5 mins by LC-MS analysis; type: ADME, cell-based, Lysosome; settings: fa2n-4, 5 min; method in brief: as §2

SMILES	IC50 [1]	other results
C#Cc1cccc(Nc2ncnc3cc(OCCOC)c(OCCOC)cc23)c1 [ERLOTINIB]	> 500 µM	–
O=C(O)COCCN1CCN(C(c2ccccc2)c2ccc(Cl)cc2)CC1 (stereo not given) [CETIRIZINE]	> 500 µM	–
OC(Cn1cncn1)(Cn1cncn1)c1ccc(F)cc1F [FLUCONAZOLE]	> 500 µM	–
CC(=O)Nc1ccc(O)cc1 [ACETAMINOPHEN]	> 500 µM	–
COc1ccc(CCN2CCC(Nc3nc4ccccc4n3Cc3ccc(F)cc3)CC2)cc1 [ASTEMIZOLE]	110 µM	–
CN1C(C(=O)Nc2ccccn2)=C(O)c2sccc2S1(=O)=O [TENOXICAM]	> 500 µM	–
CN(C)CCCN1c2ccccc2CCc2ccccc21 [IMIPRAMINE]	260 µM	–
CC(C)c1c(C(=O)Nc2ccccc2)c(-c2ccccc2)c(-c2ccc(F)cc2)n1CC[C@@H](O)C[C@@H](O)CC(=O)O [ATORVASTATIN]	> 500 µM	Drug uptake [2]: < 11 pmol; Drug uptake [3]: 34 pmol
CC(C)n1c(/C=C/C(O)CC(O)CC(=O)O)c(-c2ccc(F)cc2)c2ccccc21 (stereo not given) [FLUVASTATIN]	> 500 µM	–
CNCCCN1c2ccccc2CCc2ccccc21 [DESIPRAMINE]	220 µM	–
CCN(CC)CCCC(C)Nc1ccnc2cc(Cl)ccc12 (stereo not given) [CHLOROQUINE]	220 µM	–
CC(CCc1ccccc1)NCC(O)c1ccc(O)c(C(N)=O)c1 (stereo not given) [LABETALOL]	> 500 µM	inhibition at 0.5 h, 500 µM [4]: > 25%
CCN1CCC[C@H]1CNC(=O)c1c(O)c(Cl)cc(Cl)c1OC [RACLOPRIDE]	> 500 µM	–
CC(C)NCC(O)COc1cccc2ccccc12 (stereo not given) [PROPRANOLOL]	–	Drug uptake [5]: Active; Drug uptake [6]: Not Active; Drug uptake [2]: 189 pmol; Drug uptake [7]: Not Active; Drug uptake [8]: Not Active; Drug uptake [9]: Not Active; Drug uptake [10]: Active; Drug uptake [11]: Not Active; Drug uptake [12]: Not Active; Drug uptake [13]: Not Active; Drug uptake [14]: Active; Drug uptake [15]: Not Active; Drug uptake [16]: Not Active; Drug uptake [17]: Not Active; Drug uptake [18]: Not Active; Drug uptake [19]: Active; Drug uptake [3]: Not Active; Drug uptake [20]: Not Active; Drug uptake [21]: Not Active; Drug uptake [22]: Not Active
O=C(O)Cc1ccccc1Nc1c(Cl)cccc1Cl [DICLOFENAC]	> 500 µM	–
CNCCC(Oc1ccc(C(F)(F)F)cc1)c1ccccc1 (stereo not given) [FLUOXETINE]	150 µM	–
CCN(CC)Cc1cc(Nc2ccnc3cc(Cl)ccc23)ccc1O [AMODIAQUINE]	> 500 µM	inhibition at 0.5 h, 500 µM [4]: > 25%
CC(C)Cc1ccc(C(C)C(=O)O)cc1 (stereo not given) [IBUPROFEN]	> 500 µM	–
COc1ccc2c(c1)[C@]13CCCC[C@@H]1[C@H](C2)N(C)CC3 [DEXTROMETHORPHAN]	> 500 µM	inhibition at 0.5 h, 500 µM [4]: > 25%
COC(=O)C1=C(C)NC(C)=C(C(=O)OC)C1c1ccccc1[N+](=O)[O-] [NIFEDIPINE]	> 500 µM	–
Fc1ccc([C@@H]2CCNC[C@H]2COc2ccc3c(c2)OCO3)cc1 [PAROXETINE]	130 µM	–
CC[C@H](C)C(=O)O[C@H]1C[C@H](O)C=C2C=C[C@H](C)[C@H](CC[C@@H](O)C[C@@H](O)CC(=O)O)[C@H]21 [PRAVASTATIN]	> 500 µM	–
CS(=O)(=O)CCNCc1ccc(-c2ccc3ncnc(Nc4ccc(OCc5cccc(F)c5)c(Cl)c4)c3c2)o1 [LAPATINIB]	380 µM	–
CC(C(=O)O)c1cccc(C(=O)c2ccccc2)c1 (stereo not given) [KETOPROFEN]	> 500 µM	–
O=C(c1ccccc1)c1ccc2n1CCC2C(=O)O (stereo not given) [KETOROLAC]	> 500 µM	–
CC(C)c1nc(N(C)S(C)(=O)=O)nc(-c2ccc(F)cc2)c1/C=C/[C@@H](O)C[C@@H](O)CC(=O)O [ROSUVASTATIN]	> 500 µM	–
